In general, Cmax refers to the peak of the concentration-time curve. As a reminder, the Tmax is the time from dosing to the highest level. In general, AUC(0-inf) refers to total exposure, with the tail of the curve extrapolated. Low readings indicate less exposure, high ones more exposure.

Each structure is given as a SMILES string.

The results in this text go back to article PMC9302452 (ACS Bio & Med Chem Au, 2022).

The test system of one series is ERRβ. Briefly: Real-time PCR, transcriptional level of ERRβ. To be noted: 5.0 μM, 24 h incubation. In kind it is cell-based. The method, boiled down: (§1)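 mRNA was quantified by real-time PCR with SYBR Premix Ex Taq under optimised conditions. Gene expression was normalised to Gapdh as the reference gene.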
For orientation: Real-time PCR tracks product formation cycle by cycle.

The target in series [1] is T1, ERRα (Homo sapiens, UniProt P11474).
T1 sequence (P11474 193-421 limits assumed): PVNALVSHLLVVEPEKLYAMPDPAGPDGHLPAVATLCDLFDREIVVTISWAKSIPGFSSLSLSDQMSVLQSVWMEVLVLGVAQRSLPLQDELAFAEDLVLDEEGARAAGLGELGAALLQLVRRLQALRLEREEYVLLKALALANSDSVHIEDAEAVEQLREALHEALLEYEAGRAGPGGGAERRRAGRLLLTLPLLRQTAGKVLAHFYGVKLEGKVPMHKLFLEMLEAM
T1 sequence (Q9UBK2 1-798 partner): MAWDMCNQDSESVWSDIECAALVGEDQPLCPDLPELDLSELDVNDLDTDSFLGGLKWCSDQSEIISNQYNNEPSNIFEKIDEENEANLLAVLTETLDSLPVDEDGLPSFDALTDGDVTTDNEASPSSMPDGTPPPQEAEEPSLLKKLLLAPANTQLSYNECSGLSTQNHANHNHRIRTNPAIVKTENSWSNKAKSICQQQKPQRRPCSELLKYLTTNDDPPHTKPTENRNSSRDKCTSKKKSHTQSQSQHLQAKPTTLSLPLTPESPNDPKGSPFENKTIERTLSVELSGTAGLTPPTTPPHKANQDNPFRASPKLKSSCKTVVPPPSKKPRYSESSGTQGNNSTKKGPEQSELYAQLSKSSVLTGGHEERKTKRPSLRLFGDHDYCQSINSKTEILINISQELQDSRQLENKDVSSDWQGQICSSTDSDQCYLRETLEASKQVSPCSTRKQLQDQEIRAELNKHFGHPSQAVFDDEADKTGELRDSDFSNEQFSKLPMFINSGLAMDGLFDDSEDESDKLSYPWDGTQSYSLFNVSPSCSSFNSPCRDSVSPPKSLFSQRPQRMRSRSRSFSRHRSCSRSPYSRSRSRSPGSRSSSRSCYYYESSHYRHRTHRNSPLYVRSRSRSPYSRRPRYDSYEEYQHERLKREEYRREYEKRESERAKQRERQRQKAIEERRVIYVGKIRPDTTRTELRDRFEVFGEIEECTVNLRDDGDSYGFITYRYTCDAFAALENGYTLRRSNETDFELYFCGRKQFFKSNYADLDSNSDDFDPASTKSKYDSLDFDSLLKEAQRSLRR
Nature of the series: Transient transfection mammalian two-hybrid reporter gene assay. To be noted: 5.0 μM, 24 h incubation, heterologous cell-based reporter assay. In outline:
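HEK293T cells were seeded at 10,000/well in DMEM with 10% FBS. After 18–24 h they were lipofected with GAL4-DBD-ERRα-LBD (0.5 ng), pcDNA-PGC-1α (0.5 ng), pFR reporter (25 ng) and pRL-TK Renilla control (3.0 ng). Test compound was added at 5.0 μM 6 h post-transfection for a further 24 h, and firefly/Renilla luciferase was read by dual-luciferase assay.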
On the technique in general: In a reporter assay the amount or activity of a reporter protein is the signal.

The next series relates to PPARγ. Nature of the series: Expression of other nuclear hormone receptors: PPARγ. The class given is cell-based. The settings on record: Figure S3.
For series [2], the target named is T2, ERRα (Homo sapiens, UniProt P11474).
T2 sequence (P11474 1-423): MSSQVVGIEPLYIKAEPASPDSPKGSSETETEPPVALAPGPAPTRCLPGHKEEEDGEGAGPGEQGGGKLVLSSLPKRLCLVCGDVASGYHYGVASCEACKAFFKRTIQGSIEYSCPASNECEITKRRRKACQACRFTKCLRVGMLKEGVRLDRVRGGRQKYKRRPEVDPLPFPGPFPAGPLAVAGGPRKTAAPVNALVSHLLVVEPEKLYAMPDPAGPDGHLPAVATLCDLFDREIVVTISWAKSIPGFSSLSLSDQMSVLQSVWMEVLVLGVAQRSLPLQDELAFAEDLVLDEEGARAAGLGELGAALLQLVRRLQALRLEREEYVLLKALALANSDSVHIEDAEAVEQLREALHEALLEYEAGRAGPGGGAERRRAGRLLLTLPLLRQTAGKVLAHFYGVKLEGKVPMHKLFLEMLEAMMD
Briefly: Cellular thermal shift assay. In kind it is cell-based. To be noted: HepG2 cells, concentration as low as 1.0 μM. In outline:
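HepG2 cells grown to ~90% confluence were exposed to DMSO or test compound (1.0 or 5.0 μM in fresh medium) for 4 h at 37 °C, 5% CO2. Cells were harvested, washed, resuspended in PBS, split into seven aliquots and heated at 48–60 °C for 3 min. They were then held 10 min at room temperature and freeze-thawed thrice in liquid nitrogen. Lysates were spun 30 min at 4 °C and soluble ERRα was assessed by SDS-PAGE/western blot.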

A short description of series [3]: Pharmacokinetics in SD rats. The class given is in vivo, rat. In outline: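 Male Sprague–Dawley rats were dosed with test compound i.v. at 2.0 mg/kg or by oral gavage at 10 mg/kg. The formulation was 5% DMSO/95% hydroxypropyl-β-cyclodextrin (20% w/v) at 1 mg/mL. Orbital-sinus blood was drawn into heparin at 5, 15 and 30 min and at 1, 2, 4, 6, 8 and 24 h. Plasma was stored at −80 °C and quantified by LC/MS, and PK parameters were calculated.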

A further series has as its system HepG2-IR cells. Briefly: Fatty acid oxidation assay in HepG2-IR cells. In kind it is cell-based. The method, boiled down:
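Insulin-resistant HepG2 (HepG2-IR) cells were treated with test compound or vehicle for 24 h. They were then incubated 1.5 h at 37 °C with 0.2 mM L-carnitine and 200 μM [14C(U)]palmitate (0.1 μCi/mL), compound still present. Released CO2 was trapped on methylbenzylamine/methanol-soaked paper after acidifying with 6 M HCl. Acid-soluble products in the supernatant were also counted by scintillation. Values were normalised to protein (BCA) from parallel wells.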

In a further series the test system is Errα-LKO mice. Briefly: Errα-LKO mice on HFD treated with compound. The class given is in vivo, mouse. The settings on record: 30 mg/kg body weight. In outline:
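Liver-specific Errα knockout mice came from crossing Errα-floxed with albumin-Cre mice. They were fed HFD for 8 weeks, then gavaged daily for 4 weeks with test compound (30 mg/kg) or PBS vehicle diluted in 0.5% CMC-Na. For IGTT, overnight-fasted mice received 1.0 g/kg glucose i.p. For ITT, 6 h-fasted mice received 0.5 U/kg human insulin i.p. Tail-vein glucose was read by glucometer. Liver glucose uptake was also measured; n = 5.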

Series [4] relates to ERRα-targeted genes MCAD, PDK4, ATP5β. Nature of the series: Quantitative real-time PCR of ERRα-targeted genes. In kind it is cell-based. In outline:
as §1

Another series has as its system ERα. Nature of the series: Expression of other nuclear hormone receptors: ERα. In kind it is cell-based. To be noted: Figure S3.
Series [5] has as its system ERRα target genes in HepG2-IR cells. Briefly: Expression of ERRα and target genes in HepG2-IR cells. In kind it is cell-based.
Where [6] appears, read: male, Sprague-Dawley, rat, plasma, po, 10 mg/kg.

For the compound `COc1ccc2c(=O)n(C)c(-c3ccccc3)nc2c1` [Compound 7, 7-methoxy-3-methyl-2-phenyl quinazolin-4(3H)-one], the “Effect on transcriptional level of ERRβ” value with ERRβ is reported as “did not display an obvious effect”. Moreover, the ERRα-driven luciferase activity entry at ERRα [1] is recorded as “effectively improved the ERRα-driven luciferase activity”. Also, the “Expression of PPARγ” value with PPARγ is on record as “not obviously affected”. Further, the “Thermal degradation of ERRα” value on ERRα [2] is “obviously inhibited thermal degradation of ERRα”. The Maximum plasma concentration in series [3] (SD rat, PO 10 mg/kg) was determined as 2.0 ± 0.45 µM. In addition, the “F (oral bioavailability)” value in [3] (SD rat, PO 10 mg/kg vs IV 2 mg/kg, printed on the IV line of Table S1) is recorded as 9.0%. Besides, in series [3] (setting [6]), the concentration peaked (Cmax) at 531 ± 120 ng/mL and the Tmax was 15 min. In addition, the AUC(0-inf) in series [3] (male, Sprague-Dawley, rat, plasma, po, 10 mg/kg, AUC(0-∞), SD rat, PO 10 mg/kg) was determined as 383 ± 110 ng·h/mL. For the same compound, in the series on HepG2-IR cells, the Fatty acid oxidation result is “significantly enhanced”. In addition, in the series with Errα-LKO mice, the “Effects on systemic and liver insulin resistance in Errα-LKO mice” value is reported as “almost completely abolished”. In series [4], the “mRNA levels of ERRα downstream genes (MCAD, PDK4, ATP5β)” value is “dose-dependently elevated mRNA levels”. Besides, in the series on ERα, the “Expression of ERα” value was “not obviously affected”. Also, in [5], the “Expression of ERRα target genes including Errα” value is “increased by the molecule in a dose-dependent manner”.
